{"data": "Measurements from different studies", "AGTR1": "Type-1 angiotensin II receptor (AGTR1, Homo sapiens, UniProt P30556)", "Transmembrane protease serine 6": "Transmembrane protease serine 6 (Homo sapiens, UniProt Q8IU80)", "AVPR2": "Vasopressin V2 receptor (AVPR2, Homo sapiens, UniProt P30518)", "SRPK3": "SRSF protein kinase 3 (SRPK3, Homo sapiens, UniProt Q9UPE1)", "note": "Each line is one published result; the experiments were not run side by side."}
{"SMILES": "CC(C)C(CC(=O)NO)N=[N+]=[N-] (centres unmarked)", "target": "Endoplasmic reticulum aminopeptidase 2 (ERAP2, Homo sapiens, UniProt Q6P179)", "assay": "enzyme activity, inhibitor, fluorescence", "setting": "300 µM", "inhibition [%]": 5}
{"SMILES": "COc1cc(Nc2ncc(F)c(Nc3ccc4c(n3)NC(=O)C(C)(C)O4)n2)cc(OC)c1OC", "target": "Serine/threonine-protein kinase TAO1 (TAOK1, Homo sapiens, UniProt Q7L7X3)", "assay": "binding", "setting": "10 µM", "inhibition [%]": 92}
{"SMILES": "CCN(CC)CCCC[C@H](NC(=O)[C@H](CC(C)C)NC(=O)[C@H](C)NC(=O)[C@H](Cc1ccccc1)NC(=O)c1ccc(C(C)(C)C)cc1)C(=O)N[C@@H](CO)C(=O)OC", "target": "AGTR1", "assay": "ligand displacement, radioligand", "setting": "10 µM", "inhibition [%]": -4}
{"SMILES": "C#Cc1n[nH]c2c(-c3cn([C@@H](C)c4ccccc4)c(=O)[nH]c3=O)cc(F)cc12", "target": "Serine/threonine-protein kinase mTOR (MTOR, Homo sapiens, UniProt P42345)", "assay": "enzyme activity, inhibitor", "setting": "0.1 µM", "inhibition [%]": 6.8}
{"SMILES": "CN1CCN(CCOc2ccc3occc(=O)c3c2)CC1", "target": "Transmembrane protease serine 6", "assay": "enzyme activity, inhibitor, fluorescence", "setting": "10 µM", "inhibition [%]": 6}
{"SMILES": "Clc1ccc2c(C3CCN(CCc4c[nH]c5ccccc45)CC3)c[nH]c2c1", "target": "Neuronal acetylcholine receptor; alpha4/beta2 (Homo sapiens, UniProt P17787+P43681)", "assay": "ligand displacement, radioligand", "setting": "10 µM", "inhibition [%]": 3}
{"SMILES": "COCCN(CCOC)C(=O)[C@@]12C[C@@H]1[C@@H](n1cnc3c(NC(C4CC4)C4CC4)nc(Cl)nc31)[C@H](O)[C@@H]2O", "target": "Adenosine receptor A3 (ADORA3, Homo sapiens, UniProt P0DMS8)", "assay": "ligand displacement, radioligand", "setting": "10 µM", "inhibition [%]": 30}
{"SMILES": "O=C(Nc1cccnn1)N1CCN([C@@H]2CCOc3cc(C(F)(F)F)ccc32)CC1", "target": "AVPR2", "assay": "cell-free assay", "setting": "20 µM", "inhibition [%]": -4}
{"SMILES": "Cn1cc(-c2cccc(N3CCc4c(sc5c4CC(C)(C)C5)C3=O)c2CO)cc(Nc2ccncn2)c1=O", "target": "SRPK3", "assay": "enzyme activity, inhibitor", "setting": "1 µM", "inhibition [%]": 9}
{"SMILES": "c1ccc(C(NCCNC(c2ccccc2)c2ccccc2)c2ccccc2)cc1", "target": "AGTR1", "assay": "cell-free assay", "setting": "10 µM", "inhibition [%]": 40}
{"SMILES": "Cn1cc(-c2cc(F)cc(N3CCn4c(cc5c4CCCC5)C3=O)c2CO)cc(Nc2ccc(N3CCN(C4COC4)CC3)cn2)c1=O", "target": "SRPK3", "assay": "enzyme activity, inhibitor", "setting": "0.1 µM", "inhibition [%]": 15}
{"SMILES": "CN1CCN(CCCCOc2ccc3occc(=O)c3c2)CC1", "target": "Transmembrane protease serine 6", "assay": "enzyme activity, inhibitor, fluorescence", "setting": "10 µM", "inhibition [%]": 11}
{"SMILES": "CCCCCCCCCCCC(=O)OC[C@@H](COP(=O)(O)OCCNC(=O)c1ccc(Cn2c(=O)[nH]c3c(N)nc(OCCOC)nc32)cc1)OC(=O)CCCCCCCCCCC", "target": "Neuropeptide Y receptor type 1 (NPY1R, Homo sapiens, UniProt P25929)", "assay": "ligand displacement, radioligand", "setting": "10 µM", "inhibition [%]": 11}
{"SMILES": "COc1ccc(S(=O)(=O)N2CCCCC2)cc1C", "target": "AGTR1", "assay": "ligand displacement, radioligand", "setting": "10 µM", "inhibition [%]": "< 30"}
{"SMILES": "CN(CCN1CCC(OC(=O)Nc2ccccc2-c2ccccc2)CC1)C(=O)c1ccc(CN2CCC(C(N)=O)CC2)cc1", "target": "AVPR2", "assay": "ligand displacement, radioligand", "setting": "1 µM", "inhibition [%]": -7}
{"SMILES": "C[C@H](C(=O)N[C@H]1COc2ccccc2[C@@H]1S(C)(=O)=O)c1ccc(F)cc1", "target": "AGTR1", "assay": "cell-free assay", "setting": "10 µM", "inhibition [%]": -6}
{"SMILES": "C#Cc1n[nH]c2c(-c3cn([C@@H](C)c4ccccn4)c(=O)[nH]c3=O)cc(F)cc12", "target": "Serine/threonine-protein kinase B-raf (BRAF, Homo sapiens, UniProt P15056)", "assay": "enzyme activity, inhibitor", "setting": "0.1 µM", "inhibition [%]": -0.3}
{"SMILES": "COCc1c(-c2cc3cc(C)cc(OC)c3s2)c2c(N)ncnn2c1CN1CCNC(=O)C1", "target": "Serine/threonine-protein kinase Nek5 (NEK5, Homo sapiens, UniProt Q6P3R8)", "assay": "cell-free assay, competition with immobilised ligand", "setting": "1 µM", "inhibition [%]": 90.1}
{"SMILES": "O=c1ccoc2ccc(OCCCCN3CCCCC3)cc12", "target": "Transmembrane protease serine 6", "assay": "enzyme activity, inhibitor, fluorescence", "setting": "10 µM", "inhibition [%]": 12}
{"SMILES": "Cc1ccc2nc(N3C(=O)C(O)=C(C(=O)OC(C)(C)C)C3c3ccc(-c4ccc(Cl)cc4)o3)sc2c1 (centres unmarked)", "target": "UDP-N-acetylenolpyruvoylglucosamine reductase (murB, Escherichia coli K-12, UniProt P08373)", "assay": "enzyme activity, inhibitor", "setting": "20 µM", "inhibition [%]": 46}
